KCNQ1 inh – blocks the human KCNQ1 potassium channel; actives 1.3% (n = 310,000); B-score at 10 µM; AID 2642; CHO-K1 KCNQ1, FluxOR thallium flux fluorescence; hits give high values;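 active means compounds whose thallium flux B-score, printed positive for inhibition, exceeds three library SD while starting fluorescence stays within three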;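 further: channel opened by potassium depolarization with thallium stimulus after 20 min compound exposure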
hERG rescue – shields human hERG channel from block by proarrhythmic agents. CHO-hERG, FluxOR thallium flux, dofetilide IC70 present. activation (rescue from dofetilide block), less the hit threshold, % at 10 µM. actives 0.51% (n = 310,000);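 active means activation above the mean of controls blocked by dofetilide plus 5 SD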;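 further: thallium influx through hERG after potassium depolarization seen as dye fluorescence rise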
KCNK3 block – human KCNK3 channel inhibition, primary screen | O14649 | CHO-KCNK3 thallium flux, FluxOR fluorescence; hits give low values | B-score at 10 µM | actives 0.84% (n = 340,000) | AID 602410;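 active means B-score under library mean minus 4 SD, starting fluorescence ratio at most library mean plus 5 SD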;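 further: more negative B-score means stronger inhibition of thallium flux through KCNK3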
Target sequence (O14649 whole entry, looked up): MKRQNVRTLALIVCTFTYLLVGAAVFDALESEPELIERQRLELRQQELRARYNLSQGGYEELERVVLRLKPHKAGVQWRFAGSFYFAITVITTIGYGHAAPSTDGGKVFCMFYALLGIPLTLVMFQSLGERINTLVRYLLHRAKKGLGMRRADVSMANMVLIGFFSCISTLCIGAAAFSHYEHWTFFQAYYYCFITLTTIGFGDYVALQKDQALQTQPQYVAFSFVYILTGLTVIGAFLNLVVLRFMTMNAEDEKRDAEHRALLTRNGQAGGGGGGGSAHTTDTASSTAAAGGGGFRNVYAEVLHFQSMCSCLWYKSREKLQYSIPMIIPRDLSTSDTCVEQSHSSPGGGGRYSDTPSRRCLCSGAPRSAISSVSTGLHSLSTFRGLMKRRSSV
KCNK9 inh – blocks the human KCNK9 two-pore domain potassium channel. Q9NPC2. HEK293 KCNK9, FluxOR thallium flux fluorescence; hits give low values. B-score at 10 µM. actives 1.2% (n = 310,000). AID 488922;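 active means ratio B-score over 3 SD below the library mean, with starting fluorescence within 5 SD of its mean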;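 further: negative B-score means less thallium flux so channel inhibition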
KCNQ1 pot – human KCNQ1 channel potentiation or activation. CHO-K1 KCNQ1, thallium flux FluxOR fluorescence; hits give high values. B-score at 10 µM. actives 0.35% (n = 310,000). AID 2648;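 active means fluorescence ratio B-score, a plate-corrected score, at least three library SD, with initial intensity B-score within 5 SD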
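Medium – assay buffer, equal DMSO in all wells · Material – CHO-K1 cell line with stable KCNQ1 potassium channel expression · Signal – kinetic FluxOR thallium fluorescence, 10-s 1-Hz baseline, 110-s post-stimulus read · Compound – single concentration per compound, DMSO matched to controls · Schedule – 37 °C overnight plating, 90-min dark dye load, 20-min compound pretreatment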
KCNK9 inh conf – confirmation of human KCNK9 potassium channel inhibitors; shares compounds with KCNK9 inh; HEK293 KCNK9 cells, FluxOR thallium flux fluorescence; inhibition, % at 10 µM; actives 43% (n = 4,900); AID 492992;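 active means thallium signal inhibited by more than 5 SD of the compound-free buffer control wells, on both duplicate plates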;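 further: 0% = assay buffer control wells without compound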
Kir2-1 spec – tests whether KCNK9 modulators also affect mouse Kir2.1; shares compounds with KCNK9 inh; Kir2.1 cells, FluxOR thallium flux fluorescence; inhibition, % at 10 µM; actives 4% (n = 4,900); AID 492993;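 active means thallium signal drop more than 5 SD beyond the mean of the no-compound control wells, seen in both duplicate plates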;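 further: signal is fluorescence rise after thallium addition divided by baseline fluorescence; plate controls were assay buffer only for no effect and full block by chlorpromazine control for full effect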
HEK293 Tl ctr – second check of KCNK9 modulator effects in non-induced HEK293 cells; shares compounds with KCNK9 inh; FluxOR thallium flux; inhibition, % at 10 µM; actives 40% (n = 4,900);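 active means thallium signal drop beyond 5 SD of the untreated control mean, on both duplicate plates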;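 further: plate controls were buffer only IC0 wells for no effect and SID17386958 at its maximal inhibitory level for full effect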
* marks the source's active call; other numbers are inactive results; i = inactive; / = no result shown. Hits are enriched below; roughly 3.1% of the tested compounds scored in any of these assays.

SMILES	KCNQ1 inh	hERG rescue	KCNK3 block	KCNK9 inh	KCNQ1 pot	KCNK9 inh conf	Kir2-1 spec	HEK293 Tl ctr
CCSC1=C(C#N)C2(CCCCC2)C(C#N)=C(N)N1	i	-21.0	i	i	i	/	/	/
Cn1nc(-c2ccc(N3CCCCC3)c(NC(=O)c3ccco3)c2)c2ccccc2c1=O	i	-13.0	i	-15*	i	73.0%*	i	36.0%*
CCOC(=O)C1=NN(C(=O)COc2ccccc2)C(O)(c2ccc(Br)cc2)C1 (stereo not given)	i	0.8	i	-11.4*	i	i	i	i
CC(=O)c1ccc(OC(=O)CCN2c3ccccc3Sc3ccccc32)cc1	i	-7.2	i	-11.7*	i	74.5%*	i	27.5%*
CCc1nc(N2CCN(C(=O)c3ccco3)CC2)c2c3c(sc2n1)CCCC3	i	-15.2	i	-10.3*	i	50.0%*	i	i
Cc1ccc(NC(=O)Cn2ccc([N+](=O)[O-])n2)cc1Cl	i	-0.8	i	i	i	/	/	/
Cc1sc(NC(=O)c2ccco2)c(C(c2cccnc2)N2CCC(C)CC2)c1C (stereo not given)	9*	-8.9	i	-14.1*	i	65.5%*	i	42.5%*
CCN1CCN(c2ccc(N3CCN(S(=O)(=O)c4ccc(C)c([N+](=O)[O-])c4)CC3)nn2)CC1	i	-16.9	i	i	i	/	/	/
CCN(CC(=O)Nc1ccc(NC(C)=O)cc1)C(=O)c1ccc(N2C(=O)c3ccccc3C2=O)cc1	/	/	i	/	/	/	/	/
CCOC(=O)c1ccccc1NC(=O)COC(=O)c1c(CC)noc1C	i	-5.4	i	i	i	/	/	/
O=[N+]([O-])c1ccc2c(c1)C(=NO)c1cc(Cl)c(Cl)cc1-2	/	/	i	/	/	/	/	/
COc1ccc(Cc2nc3c([nH]2)c(=O)n(C)c(=O)n3C)cc1OC	/	/	i	/	/	/	/	/
O=C(Nc1ccccc1N1CCOCC1)c1cc(=O)[nH]c2ccccc12	/	/	i	/	/	/	/	/
COc1ccc2c(c1)c(C(=O)N/N=C/c1cn(C)c3ccccc13)c(C)n2C	i	-17.2	i	-9.43*	i	i	i	i
Cc1cc(C(F)(F)F)n2nc(-c3cnn(C)c3C(F)(F)F)c(Br)c2n1	i	-13.6	i	i	i	/	/	/
COc1cc(CN2CCc3c([nH]c4ccccc34)C2)cc(OC)c1	i	-13.3	i	-8.1*	i	39.0%*	i	i
CCn1nc(C(=O)Nc2ccccc2C)c(Cl)c1Cl	i	-6.6	i	i	i	/	/	/
Cn1c(SCc2ccccc2Cl)nc2ccccc21	i	-10.2	i	-8.36*	i	66.0%*	i	i
O=C(Nc1nc(=O)n(C(=O)C2CC2)s1)c1ccccc1	i	-12.8	i	i	i	/	/	/
COc1cccc(/C(C#N)=C/c2c(-c3ccc(Cl)cc3)nc3c(C)cccn23)c1	8*	-5.9	i	-8.91*	i	58.0%*	i	38.0%*
Cc1ccc(C)c(OCCCCn2cnc3ccccc3c2=O)c1	i	-9.0	i	i	i	/	/	/
COC(=O)c1ccc2c(=O)n(Cc3ccc(C(=O)NCCCN4CCC(C)CC4)cc3)c(=S)[nH]c2c1	i	-4.3	i	i	i	/	/	/
CCn1nc(C(=O)Nc2cccc(C(F)(F)F)c2)c(Cl)c1Cl	i	-7.0	i	-8.93*	i	46.0%*	i	28.0%*
O=C(COC(=O)c1cc(-c2ccccc2)nc2ccccc12)Nc1ccc2c(c1)OCO2	i	-5.6	i	i	i	/	/	/
COc1ccccc1-n1c(SCC(=O)Nc2cccc(S(N)(=O)=O)c2)nc2ccccc2c1=O	i	-16.0	i	-8.45*	i	34.0%*	i	i
O=c1c2cccnc2n(-c2ccccc2)n1Cc1c(Cl)cccc1Cl	i	-3.2	i	i	i	/	/	/
COc1ccc(-c2noc(C3CCCN(S(=O)(=O)c4cccc(Cl)c4C)C3)n2)cc1OC (stereo not given)	i	-7.4	i	-12.1*	i	33.5%*	i	i
